Data published in ChEMBL document CHEMBL1649163, “Surfactants, aromatic and isoprenoid compounds, and fatty acid biosynthesis inhibitors suppress Staphylococcus aureus production of toxic shock syndrome toxin 1” (2009).

Legend:
Format in all cases: functional
[1] = tested on: Staphylococcus aureus; assay: Effect on growth in Staphylococcus aureus MN8 at 0.50 % after 24 hrs (reference value: 100%)
How it was run: (§1)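 Test-tube growth assay: 10 ml growth medium (brain heart infusion with 10% fetal bovine serum, MgCl2, L-glutamine) inoculated to 5 × 10^6 CFU/ml from a 24 h 37°C preculture. Compound diluted in medium, or dissolved in methanol with methanol-matched controls. After 24 h at 37°C with 5% CO2, OD600 and viable counts read. Growth given as % of CFU/ml of untreated controls in the same experiment.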

[2] = tested on: Staphylococcus aureus; assay: Effect on growth in Staphylococcus aureus MN8 at 0.10 % after 24 hrs (reference value: 100%); how it was run: as §1
[3] = tested on: Staphylococcus aureus
[4] = tested on: Staphylococcus aureus; remark: listed apart in the source
[5] = tested on: Staphylococcus aureus; assay: Effect on growth in Staphylococcus aureus MN8 at 6.40 mM after 24 hrs (reference value: 100%); how it was run: as §1
[6] = tested on: Staphylococcus aureus; assay: Effect on growth in Staphylococcus aureus MN8 at 3.20 mM after 24 hrs (reference value: 100%); how it was run: as §1
[7] = tested on: Staphylococcus aureus; assay: microbe, parasite or virus in culture; details: 24 h
[8] = tested on: Staphylococcus aureus; assay: microbe, parasite or virus in culture; details: 24 h; remark: listed apart in the source
[9] = tested on: Staphylococcus aureus; assay: Effect on growth in Staphylococcus aureus MN8 at 10.7 mM after 24 hrs (reference value: 100%); how it was run: as §1
[10] = tested on: Staphylococcus aureus; assay: microbe, parasite or virus in culture; details: 24 h; remark: listed apart in the source
[11] = tested on: Staphylococcus aureus; assay: microbe, parasite or virus in culture; details: 24 h; remark: listed apart in the source
[12] = tested on: Staphylococcus aureus; assay: Effect on growth in Staphylococcus aureus MN8 at 6.50 mM after 24 hrs (reference value: 100%); how it was run: as §1
[13] = tested on: Staphylococcus aureus; assay: Effect on growth in Staphylococcus aureus MN8 at 0.65 mM after 24 hrs (reference value: 100%); how it was run: as §1
[14] = tested on: Staphylococcus aureus; assay: microbe, parasite or virus in culture; details: 24 h; remark: listed apart in the source
[15] = tested on: Staphylococcus aureus; assay: microbe, parasite or virus in culture; details: 24 h; remark: listed apart in the source
[16] = tested on: Staphylococcus aureus; assay: Effect on growth in Staphylococcus aureus MN8 at 9.8 mM after 24 hrs (reference value: 100%); how it was run: as §1
[17] = tested on: Staphylococcus aureus; assay: microbe, parasite or virus in culture; details: 24 h; remark: listed apart in the source
[18] = tested on: Staphylococcus aureus; assay: Effect on growth in Staphylococcus aureus MN8 at 0.75 mM after 24 hrs (reference value: 100%); how it was run: as §1
[19] = tested on: Staphylococcus aureus; assay: microbe, parasite or virus in culture; details: 24 h; remark: listed apart in the source
[20] = tested on: Staphylococcus aureus; assay: Effect on growth in Staphylococcus aureus MN8 at 0.20 % after 24 hrs (reference value: 100%); how it was run: as §1
[21] = tested on: Staphylococcus aureus; remark: listed apart in the source
[22] = tested on: Staphylococcus aureus; assay: Effect on growth in Staphylococcus aureus MN8 at 0.67 mM after 24 hrs (reference value: 100%); how it was run: as §1
[23] = tested on: Staphylococcus aureus; assay: microbe, parasite or virus in culture; details: 24 h; remark: listed apart in the source

Row | SMILES | Activity [1] [%] | Activity [2] [%] | inhibition (INH) [3] [%] | inhibition (INH) [4] [%] | other results
1 | CC(=O)Nc1ccc(O)cc1 [ACETAMINOPHEN] | 13.2 | 44.2 | 10.8 | 56.3 | 
2 | NC(=O)c1ccccc1O [SALICYLAMIDE] | 14.5 | 61.5 | 11.3 | 49.2 | 
3 | OCc1ccccc1 [BENZYL ALCOHOL] | 8.9 | 49.7 | 13.8 | 43.5 | 
4 | CC1CCC(C(C)C)C(O)C1 (stereo not drawn) [MENTHOL] |  |  |  |  | Activity [5]: 32.2%; Activity [6]: 119.5%; inhibition at 6400 µM [7]: 1.8%; inhibition at 3200 µM [8]: 24.4%
5 | CCCCCCCCCCCC1=NCC[N+]1(CCOCC(=O)[O-])CC(=O)[O-].[Na+].[Na+].[OH-] (stereo not drawn) [DISODIUM LAUROAMPHODIACETATE] |  |  |  |  | Activity [9]: 11.3%; inhibition at 10700 µM [10]: 1%
6 | OCCOc1ccccc1 [PHENOXYETHANOL] | 32.3 | 54.3 | 25.1 | 42.3 | 
7 | O=C(O)c1cc(O)c(O)c(O)c1 [GALLIC ACID] | 2.6 | 45 | 8.7 | 41.4 | 
8 | CCCCCCCCCCCCN(CCC(=O)O)CCC(=O)O [SODIUM LAURIMINODIPROPIONIC ACID] |  |  |  |  | inhibition at 2200 µM [11]: 1%
9 | CC1=CCC(O)(C(C)C)CC1 (stereo not drawn) [TERPINEOL] |  |  |  |  | Activity [12]: 90.5%; Activity [13]: 112.7%; inhibition at 6500 µM [14]: 12.4%; inhibition at 650 µM [15]: 82.3%
10 | COC(=O)c1ccc(O)cc1 [METHYLPARABEN] |  | 21.4 |  | 20.7 | 
11 | CCCCCCCCCCCCOCCOCCOCCOC(=O)CC(C(=O)[O-])S(=O)(=O)[O-].[Na+].[Na+] (stereo not drawn) [DISODIUM LAURETH SULFOSUCCCINATE] |  |  |  |  | Activity [16]: 10.3%; inhibition at 9800 µM [17]: 0.6%
12 | C=CC(C)(O)CCC=C(C)C (stereo not drawn) [LINALOOL] |  |  |  |  | Activity [18]: 121.6%; inhibition at 750 µM [19]: 12.2%
13 | Nc1ccc(C(=O)O)cc1 [AMINOBENZOIC ACID] |  |  |  |  | Activity [20]: 11.8%; inhibition (INH) [21]: 8.6%
14 | CCCCCCCCCCCC(=O)OCC(O)CO (racemic) [GLYCEROL MONOLAURATE] |  |  |  |  | Activity [9]: 36.3%; inhibition at 10700 µM [10]: 5.2%
15 | Cc1ccc(C(C)C)c(O)c1 [THYMOL] |  |  |  |  | Activity [22]: 99%; inhibition at 670 µM [23]: 37.4%
